Experimental data from ChEMBL document CHEMBL4257484, “Membrane-active antimicrobial poly(amino-modified alkyl) β-cyclodextrins synthesized via click reactions” (Medchemcomm, 2018).
≈ marks a conversion by molar mass, not a printed value.

How the values were obtained:
[1] = Hemolytic activity in rabbit RBC at 10 uM after 20 mins relative to control; format: ADME, cell-based, Oryctolagus cuniculus, Erythrocyte; conditions: rabbit red blood cells (erythrocytes), read-out: Activity
Procedure, shortened: (§1)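 Rabbit erythrocytes suspended in 150 mM NaCl/10 mM Hepes-NaOH, pH 7.4, at 0.5% hematocrit (final) and incubated with compound at 37 °C. The table footnote gives 20 min; the methods section gives 30 min. Hemolysis was read as absorbance at 540 nm, with 50 µM lysolecithin defining 100% hemolysis.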

Bacillus subtilis = experiment: Antibacterial activity against drug-sensitive Bacillus subtilis 168 after 20 hrs by liquid microdilution method; format: functional; conditions: subsp. subtilis str. 168, 20 h
Procedure, shortened: (§2)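 Two-fold serial dilutions of compound in Mueller–Hinton broth, inoculated with 1 × 10^4 cells and cultured at 37 °C for 20 h in microtiter wells.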

[2] = Hemolytic activity in rabbit RBC at 1 uM after 20 mins relative to control; format: ADME, cell-based, Oryctolagus cuniculus, Erythrocyte; conditions: rabbit red blood cells (erythrocytes), read-out: Activity; procedure, shortened: as §1
Enterococcus faecium = experiment: Antibacterial activity against drug-resistant Enterococcus faecium MS29120 after 18 to 20 hrs by agar dilution method; format: functional
Procedure, shortened: (§3)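 Agar dilution per CLSI. Overnight broth cultures were diluted 100-fold, and one loopful (about 10^5 to 10^4 CFU) was spotted onto agar plates containing the CD. Growth was scored after 18–20 h at 37 °C. MIC values are in µM.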

Enterococcus faecalis [3] = experiment: Antibacterial activity against vancomycin-resistant Enterococcus faecalis MS29016 after 18 to 20 hrs by agar dilution method; format: functional; procedure, shortened: as §3
Staphylococcus aureus [4] = experiment: Antibacterial activity against methicillin-resistant Staphylococcus aureus MS29202 after 18 to 20 hrs by agar dilution method; format: functional; procedure, shortened: as §3
Staphylococcus aureus [5] = experiment: Induction of membrane disruption in methicillin-sensitive Staphylococcus aureus FDA 209P assessed as increase in K+ efflux after 30 mins; format: functional; conditions: 0.5 h, read-out: ED50 (the source's name)
Procedure, shortened: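 S. aureus washed twice and suspended at 2 × 10^9 cells per cm3 in 100 mM choline chloride/50 mM Mops-Tris, pH 7.2, then exposed to compound at 37 °C for 30 min. Released K+ was measured in the centrifuged supernatant with a K+-selective electrode. Melittin (10 µM) defined 100% efflux, and ED50 is the concentration giving 50% efflux.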

Streptococcus agalactiae = experiment: Antibacterial activity against drug-resistant Streptococcus agalactiae B1 after 18 to 20 hrs by agar dilution method; format: functional; procedure, shortened: as §3
[6] = Hemolytic activity in rabbit RBC at 20 uM after 20 mins relative to control; format: ADME, cell-based, Oryctolagus cuniculus, Erythrocyte; conditions: rabbit red blood cells (erythrocytes), read-out: Activity; procedure, shortened: as §1
[7] = (§4) Hemolytic activity in rabbit RBC at 50 uM after 20 mins relative to control; format: ADME, cell-based, Oryctolagus cuniculus, Erythrocyte; conditions: rabbit red blood cells (erythrocytes), read-out: Activity; procedure, shortened: as §1
Escherichia coli = experiment: Antibacterial activity against drug-sensitive Escherichia coli K-12 W3110 after 20 hrs by liquid microdilution method; format: functional; conditions: K-12 substr. W3110, 20 h; procedure, shortened: as §2
Enterococcus faecalis [8] = experiment: Antibacterial activity against drug-resistant Enterococcus faecalis MS29030 after 18 to 20 hrs by agar dilution method; format: functional; procedure, shortened: as §3
[9] = Lipophilicity, log P of the compound; format: physicochemical; conditions: octanol/water
Staphylococcus aureus [10] = experiment: Antibacterial activity against methicillin-sensitive Staphylococcus aureus FDA 209P after 20 hrs by liquid microdilution method; format: functional; procedure, shortened: as §2
Pseudomonas aeruginosa = experiment: Antibacterial activity against drug-sensitive Pseudomonas aeruginosa PAO1 after 20 hrs by liquid microdilution method; format: functional; conditions: PAO1, 20 h; procedure, shortened: as §2
Salmonella typhimurium = experiment: Antibacterial activity against drug-sensitive Salmonella typhimurium LT2 after 20 hrs by liquid microdilution method; format: functional, Salmonella enterica subsp. enterica serovar Typhimurium; conditions: Salmonella enterica, LT2, 20 h; procedure, shortened: as §2
Staphylococcus aureus [11] = experiment: Antibacterial activity against Staphylococcus aureus FDA 209P assessed as decrease in cell viability after 30 mins by colony counting method; format: functional; conditions: 0.5 h
Procedure, shortened: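 S. aureus washed twice and suspended at 2 × 10^9 cells per cm3 in 100 mM choline chloride/50 mM Mops-Tris, pH 7.2. Exposed to CD at 37 °C for 30 min. An aliquot was diluted in physiological saline, plated on polypeptone/yeast extract/NaCl agar and incubated overnight at 37 °C. Viability was taken from colony counts; LC50 is the concentration giving 50% viability.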

[12] = Hemolytic activity in rabbit RBC at 2 uM after 20 mins relative to control; format: ADME, cell-based, Oryctolagus cuniculus, Erythrocyte; conditions: rabbit red blood cells (erythrocytes), read-out: Activity; procedure, shortened: as §1
[13] = Hemolytic activity in rabbit RBC at 5 uM after 20 mins relative to control; format: ADME, cell-based, Oryctolagus cuniculus, Erythrocyte; conditions: rabbit red blood cells (erythrocytes), read-out: Activity; procedure, shortened: as §1
Erythrocyte = experiment: as §4; format: ADME, cell-based, Oryctolagus cuniculus; conditions: erythrocyte, 20 min, 50 µM; procedure, shortened: as §1

SMILES | hemolysis at 20 min, 10 µM [1] | MIC (Bacillus subtilis) | hemolysis at 20 min, 1 µM [2] | MIC (Enterococcus faecium) | MIC (Enterococcus faecalis [3]) | MIC (Staphylococcus aureus [4]) | EC50 (Staphylococcus aureus [5]) | MIC (Streptococcus agalactiae) | hemolysis at 20 min, 20 µM [6] | hemolysis at 20 min, 50 µM [7] | MIC (Escherichia coli) | MIC (Enterococcus faecalis [8]) | logP [9] | MIC (Staphylococcus aureus [10]) | MIC (Pseudomonas aeruginosa) | MIC (Salmonella typhimurium) | LC50 (Staphylococcus aureus [11]) | hemolysis at 20 min, 2 µM [12] | hemolysis at 20 min, 5 µM [13] | Activity (Erythrocyte)
CCCCNCc1cn(C[C@H]2O[C@@H]3O[C@H]4[C@H](O)[C@@H](O)[C@@H](O[C@H]5[C@H](O)[C@@H](O)[C@@H](O[C@H]6[C@H](O)[C@@H](O)[C@@H](O[C@H]7[C@H](O)[C@@H](O)[C@@H](O[C@H]8[C@H](O)[C@@H](O)[C@@H](O[C@H]9[C@H](O)[C@@H](O)[C@@H](O[C@H]2[C@H](O)[C@H]3O)O[C@@H]9Cn2cc(CNCCCC)nn2)O[C@@H]8Cn2cc(CNCCCC)nn2)O[C@@H]7Cn2cc(CNCCCC)nn2)O[C@@H]6Cn2cc(CNCCCC)nn2)O[C@@H]5Cn2cc(CNCCCC)nn2)O[C@@H]4Cn2cc(CNCCCC)nn2)nn1 | 0% | 11 µM (≈ 23 µg/mL) | 0% | > 44 µM | > 44 µM | > 44 µM | > 50 µM | > 44 µM | 0% | 0% | > 44 µM | > 44 µM | -0.9 | 11 to 22 µM (≈ 23 to 45.9 µg/mL) | > 44 µM | > 44 µM | > 50 µM | 0% | 0% | 
CCCCCCCNCc1cn(C[C@H]2O[C@@H]3O[C@H]4[C@H](O)[C@@H](O)[C@@H](O[C@H]5[C@H](O)[C@@H](O)[C@@H](O[C@H]6[C@H](O)[C@@H](O)[C@@H](O[C@H]7[C@H](O)[C@@H](O)[C@@H](O[C@H]8[C@H](O)[C@@H](O)[C@@H](O[C@H]9[C@H](O)[C@@H](O)[C@@H](O[C@H]2[C@H](O)[C@H]3O)O[C@@H]9Cn2cc(CNCCCCCCC)nn2)O[C@@H]8Cn2cc(CNCCCCCCC)nn2)O[C@@H]7Cn2cc(CNCCCCCCC)nn2)O[C@@H]6Cn2cc(CNCCCCCCC)nn2)O[C@@H]5Cn2cc(CNCCCCCCC)nn2)O[C@@H]4Cn2cc(CNCCCCCCC)nn2)nn1 | 110% | 5 µM (≈ 11.9 µg/mL) | 9% | > 40 µM | > 40 µM | > 40 µM | 30 µM | > 40 µM | 116% |  | 20 µM (≈ 47.7 µg/mL) | > 40 µM | 0.36 | 5 to 40 µM (≈ 11.9 to 95.3 µg/mL) | 40 µM (≈ 95.3 µg/mL) | 20 µM (≈ 47.7 µg/mL) | 15 µM | 39% | 85% | 137%
CCCCCCNCc1cn(C[C@H]2O[C@@H]3O[C@H]4[C@H](O)[C@@H](O)[C@@H](O[C@H]5[C@H](O)[C@@H](O)[C@@H](O[C@H]6[C@H](O)[C@@H](O)[C@@H](O[C@H]7[C@H](O)[C@@H](O)[C@@H](O[C@H]8[C@H](O)[C@@H](O)[C@@H](O[C@H]9[C@H](O)[C@@H](O)[C@@H](O[C@H]2[C@H](O)[C@H]3O)O[C@@H]9Cn2cc(CNCCCCCC)nn2)O[C@@H]8Cn2cc(CNCCCCCC)nn2)O[C@@H]7Cn2cc(CNCCCCCC)nn2)O[C@@H]6Cn2cc(CNCCCCCC)nn2)O[C@@H]5Cn2cc(CNCCCCCC)nn2)O[C@@H]4Cn2cc(CNCCCCCC)nn2)nn1 | 25% | 3 µM (≈ 6.85 µg/mL) | 0% | 10 µM (≈ 22.8 µg/mL) | 42 µM (≈ 96 µg/mL) | 21 µM (≈ 48 µg/mL) | 15 µM | 10 µM (≈ 22.8 µg/mL) | 64% | 110% | 5 µM (≈ 11.4 µg/mL) | > 42 µM | -0.06 | 3 to 10 µM (≈ 6.85 to 22.8 µg/mL) | 10 µM (≈ 22.8 µg/mL) | 10 µM (≈ 22.8 µg/mL) | 15 µM | 4% | 7% | 
CCCCCNCc1cn(C[C@H]2O[C@@H]3O[C@H]4[C@H](O)[C@@H](O)[C@@H](O[C@H]5[C@H](O)[C@@H](O)[C@@H](O[C@H]6[C@H](O)[C@@H](O)[C@@H](O[C@H]7[C@H](O)[C@@H](O)[C@@H](O[C@H]8[C@H](O)[C@@H](O)[C@@H](O[C@H]9[C@H](O)[C@@H](O)[C@@H](O[C@H]2[C@H](O)[C@H]3O)O[C@@H]9Cn2cc(CNCCCCC)nn2)O[C@@H]8Cn2cc(CNCCCCC)nn2)O[C@@H]7Cn2cc(CNCCCCC)nn2)O[C@@H]6Cn2cc(CNCCCCC)nn2)O[C@@H]5Cn2cc(CNCCCCC)nn2)O[C@@H]4Cn2cc(CNCCCCC)nn2)nn1 | 0% | 1 µM (≈ 2.19 µg/mL) | 0% | 21 µM (≈ 45.9 µg/mL) | > 43 µM | 21 µM (≈ 45.9 µg/mL) | 20 µM | 3 µM (≈ 6.56 µg/mL) | 0% | 1% | 43 µM (≈ 94 µg/mL) | > 43 µM | -0.48 | 3 to 5 µM (≈ 6.56 to 10.9 µg/mL) | > 43 µM | > 43 µM | 20 µM | 0% | 1% | 
CC(C)CCNCc1cn(C[C@H]2O[C@@H]3O[C@H]4[C@H](O)[C@@H](O)[C@@H](O[C@H]5[C@H](O)[C@@H](O)[C@@H](O[C@H]6[C@H](O)[C@@H](O)[C@@H](O[C@H]7[C@H](O)[C@@H](O)[C@@H](O[C@H]8[C@H](O)[C@@H](O)[C@@H](O[C@H]9[C@H](O)[C@@H](O)[C@@H](O[C@H]2[C@H](O)[C@H]3O)O[C@@H]9Cn2cc(CNCCC(C)C)nn2)O[C@@H]8Cn2cc(CNCCC(C)C)nn2)O[C@@H]7Cn2cc(CNCCC(C)C)nn2)O[C@@H]6Cn2cc(CNCCC(C)C)nn2)O[C@@H]5Cn2cc(CNCCC(C)C)nn2)O[C@@H]4Cn2cc(CNCCC(C)C)nn2)nn1 | 0% | 1 µM (≈ 2.19 µg/mL) | 0% | 21 µM (≈ 45.9 µg/mL) | > 43 µM | 21 µM (≈ 45.9 µg/mL) |  | 11 µM (≈ 24.1 µg/mL) | 0% | 0% | > 43 µM | > 43 µM | -0.57 | 3 to 5 µM (≈ 6.56 to 10.9 µg/mL) | > 43 µM | > 43 µM |  | 0% | 0% | 
O[C@@H]1[C@@H](O)[C@H]2O[C@H]3[C@H](O)[C@@H](O)[C@@H](O[C@H]4[C@H](O)[C@@H](O)[C@@H](O[C@H]5[C@H](O)[C@@H](O)[C@@H](O[C@H]6[C@H](O)[C@@H](O)[C@@H](O[C@H]7[C@H](O)[C@@H](O)[C@@H](O[C@H]8[C@H](O)[C@@H](O)[C@@H](O[C@@H]1[C@@H](Cn1cc(CNCC9CCC9)nn1)O2)O[C@@H]8Cn1cc(CNCC2CCC2)nn1)O[C@@H]7Cn1cc(CNCC2CCC2)nn1)O[C@@H]6Cn1cc(CNCC2CCC2)nn1)O[C@@H]5Cn1cc(CNCC2CCC2)nn1)O[C@@H]4Cn1cc(CNCC2CCC2)nn1)O[C@@H]3Cn1cc(CNCC2CCC2)nn1 | 0% | 3 µM (≈ 6.52 µg/mL) | 0% | > 43 µM | > 43 µM | > 43 µM |  | > 43 µM | 0% | 0% | > 43 µM | > 43 µM | -1 | 5 to 11 µM (≈ 10.9 to 23.9 µg/mL) | > 43 µM | > 43 µM |  | 0% | 0% | 
OC[C@H]1O[C@@H]2O[C@H]3[C@H](O)[C@@H](O)[C@@H](O[C@H]4[C@H](O)[C@@H](O)[C@@H](O[C@H]5[C@H](O)[C@@H](O)[C@@H](O[C@H]6[C@H](O)[C@@H](O)[C@@H](O[C@H]7[C@H](O)[C@@H](O)[C@@H](O[C@H]8[C@H](O)[C@@H](O)[C@@H](O[C@H]1[C@H](O)[C@H]2O)O[C@@H]8CO)O[C@@H]7CO)O[C@@H]6CO)O[C@@H]5CO)O[C@@H]4CO)O[C@@H]3CO [BETADEX] |  |  |  |  |  |  | > 50 µM |  |  |  |  |  |  |  |  |  | > 50 µM |  |  | 
